Like-named read-outs stand apart in the source and are kept apart here.
What was measured:
[1] = target: ROP18 (Toxoplasma gondii, UniProt Q2PAY2); assay: biochemical
[2] = system: PDGFRβ; conditions: 0.1 μM; ref GSK PKIS profiling (Figure S5); cited from earlier work
[3] = system: TBK1; conditions: 1 μM; ref GSK PKIS profiling (Table S1); cited from earlier work
[4] = system: CDK3/cyclinE; conditions: 1 μM; ref GSK PKIS profiling (Table S1); cited from earlier work
[5] = system: MELK; conditions: 1 μM; ref GSK PKIS profiling (Table S1); cited from earlier work
[6] = system: CDK2; conditions: 0.1 μM; ref GSK PKIS profiling (Figure S5); cited from earlier work
[7] = system: ROP18 function in T. gondii infected RAW macrophages (Irga6 recruitment to PVM); assay: Irga6; type: cell-based, Toxoplasma gondii; conditions: 10 μM; for proportion of Irga6 positive vacuoles, visual scoring, Δrop18 parasites: Δrop18, IFN-γ-activated RAW macrophages; for amount of Irga6 recruitment, quantitative immunofluorescence, Δrop18 parasites: Δrop18, vs DMSO vehicle
In short: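 RAW264.7 macrophages on coverslips (10^5/well) primed 24 h with 100 U/ml mouse IFNγ plus 1 ng/ml LPS. RH Δku80 tachyzoites (wild type or rop18-disrupted) at 10^5/ml pretreated 30 min at 37°C with 10 μM test compound or 0.1% DMSO, then invaded 30 min. Formaldehyde-fixed, Triton-permeabilized, stained for TgAldolase and Irga6 (mAb 10D7). Irga6-positive vacuoles scored visually; intensity quantified over parasite/PVM region.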

[8] = system: RAW 264.7 macrophages; assay: MTS-based cell growth assay; conditions: Mus musculus, RAW264.7, 48 h, read-out: EC50 growth inhibition (MTS)
[9] = system: PDGFRα; conditions: 0.1 μM; ref GSK PKIS profiling (Figure S5); cited from earlier work
[10] = system: RAW264.7 macrophages; assay: LDH release cytotoxicity; type: cell-based, mouse; conditions: 4 h incubation, 20 μM
[11] = system: HepG2 hepatocarcinoma cells; conditions: 10 μM (48 h stated for compound 10); cited from earlier work
[12] = system: P. falciparum; conditions: 2 μM; cited from earlier work
[13] = system: P. falciparum 3D7 strain; conditions: 2 μM, 48 h; cited from earlier work
[14] = system: P. falciparum Dd2 strain (a multidrug resistant strain); conditions: 2 μM, 48 h; cited from earlier work
[15] = system: RAW264.7 macrophages; assay: Phase contrast microscopy of host cell morphology; type: cell-based, mouse; conditions: 10 μM, in as little as 30 min; rounding up and vesiculation
[16] = IC50 μM FL-8, substrate peptide FL-8, same assay conditions as primary screen
[17] = IC50 μM FL-E, substrate peptide FL-E, same assay conditions as primary screen

ROP18, sequence (Q2PAY2 98-554): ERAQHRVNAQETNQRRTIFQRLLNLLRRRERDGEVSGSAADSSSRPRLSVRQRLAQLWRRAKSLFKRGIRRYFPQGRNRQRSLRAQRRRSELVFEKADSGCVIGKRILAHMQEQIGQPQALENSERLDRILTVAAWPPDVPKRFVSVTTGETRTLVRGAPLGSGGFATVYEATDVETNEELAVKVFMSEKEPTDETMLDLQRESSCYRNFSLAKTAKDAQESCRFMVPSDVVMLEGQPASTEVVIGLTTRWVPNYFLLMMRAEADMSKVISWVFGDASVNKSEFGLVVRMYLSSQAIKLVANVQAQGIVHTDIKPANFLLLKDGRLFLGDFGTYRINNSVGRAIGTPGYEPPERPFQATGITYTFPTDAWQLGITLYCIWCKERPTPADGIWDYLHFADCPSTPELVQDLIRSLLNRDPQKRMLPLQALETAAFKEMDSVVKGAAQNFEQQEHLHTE

## NS(=O)(=O)c1ccc(N/C=C2\C(=O)Nc3ccc4ncsc4c32)cc1 [Compound 1, 4-[(7-hydroxy-6H-pyrrolo[2,3-g][1,3]benzothiazol-8-yl)methyleneamino]benzenesulfonamide]
[1]; [16]
  IC50: 1.21 µM
[1]; [17]
  IC50: 2.48 µM

## CC(C)COC(=O)c1ccc2c(c1)/C(=C/Nc1ccc(S(N)(=O)=O)cc1)C(=O)N2 [Compound 2, isobutyl 2-hydroxy-3-[(4-sulfamoylphenyl)iminomethyl]-1H-indole-5-carboxylate]
[2]
  inhibition of PDGFRβ: > 50%
[3]
  inhibition of TBK1: > 90%
[4]
  inhibition of CDK3/cyclinE: > 90%
[5]
  inhibition of MELK: > 90%
[1]
  Ki: 130 nM
[1]; [16]
  IC50: 0.51 µM
[1]; [17]
  IC50: 0.29 µM
[6]
  inhibition of CDK2: > 50%
[7]; vs DMSO vehicle
  proportion of Irga6 positive vacuoles, visual scoring, Δrop18 parasites: did not lead to a significant increase or decrease
[7]
  amount of Irga6 recruitment, quantitative immunofluorescence, Δrop18 parasites: did not lead to a significant increase or decrease
[8]
  EC50: 7400 nM
[9]
  inhibition of PDGFRα: > 50%

## CC(C)(CO)CNC(=O)c1ccc2c(c1)C(=NNc1ccc(S(N)(=O)=O)cc1)C(=O)N2 [Compound 3, 2-hydroxy-N-(3-hydroxy-2,2-dimethyl-propyl)-3-(4-sulfamoylphenyl)azo-1H-indole-5-carboxamide]
[1]; [16]
  IC50: 0.65 µM
[1]; [17]
  IC50: 0.19 µM

## NS(=O)(=O)c1ccc(NN=C2C(=O)Nc3ccc(C(=O)NCc4ccncc4)cc32)cc1 [Compound 4, 2-hydroxy-N-(4-pyridylmethyl)-3-(4-sulfamoylphenyl)azo-1H-indole-5-carboxamide]
[1]; [16]
  IC50: > 10 µM
[1]; [17]
  IC50: 2.66 µM

## O=S1(=O)CCc2ccc(Nc3nc(NC4CCNC4)nc4ccnc(O)c34)cc21 (stereo not shown) [Compound 5, 4-[(1,1-dioxo-2,3-dihydrobenzothiophen-6-yl)amino]-2-(pyrrolidin-3-ylamino)pyrido[4,3-d]pyrimidin-5-ol]
[1]; [16]
  IC50: > 10 µM
[1]; [17]
  IC50: 4.02 µM

## Oc1nccc2nc(NC3CCNC3)nc(Nc3cc(Cl)cc(Cl)c3)c12 (stereo not shown) [Compound 6, 4-(3,5-dichloroanilino)-2-(pyrrolidin-3-ylamino)pyrido[4,3-d]pyrimidin-5-ol]
[1]; [16]
  IC50: > 10 µM
[1]; [17]
  IC50: 7.49 µM

## O=c1[nH]ccc2nc(NC3CCCNC3)nc(Nc3ccc(S(=O)(=O)N4CCOCC4)cc3)c12 (stereo not shown) [Compound 7, 4-(4-morpholinosulfonylanilino)-2-(3-piperidylamino)pyrido[4,3-d]pyrimidin-5-ol]
[10]
  increase in LDH release: 12%
[11]
  growth inhibition of HepG2 cells: 13%
[12]
  inhibition of P. falciparum growth: > 95%
[1]
  Ki: 270 nM
[1]; [16]
  IC50: 0.4 µM
[1]; [17]
  IC50: 0.18 µM
[7]; wild type (RH), IFN-γ-activated RAW macrophages, vs DMSO vehicle
  proportion of Irga6 positive vacuoles, visual scoring, wild type parasites: did not result in a significant increase
[7]; wild type (RH), vs DMSO vehicle
  amount of Irga6 recruitment, quantitative immunofluorescence, wild type parasites: no significant increase
[7]; vs DMSO vehicle
  proportion of Irga6 positive vacuoles, visual scoring, Δrop18 parasites: caused a reduction
[7]
  amount of Irga6 recruitment, quantitative immunofluorescence, Δrop18 parasites: significantly lower
[8]
  EC50: 14200 nM

## NS(=O)(=O)CCc1cccc(Nc2nccc(-c3c(-c4cccc(NC(=O)c5c(F)cccc5F)c4)nn4ccccc34)n2)c1 [Compound 8, 2,6-difluoro-<I>N</I>-[3-[3-[2-[3-(2-sulfamoylethyl)anilino]pyrimidin-4-yl]pyrazolo[1,5-a]pyridin-2-yl]phenyl]benzamide]
[1]; [16]
  IC50: 0.63 µM
[1]; [17]
  IC50: 0.94 µM

## CS(=O)(=O)Cc1ccc(Nc2nccc(-c3c(-c4cccc(NC(=O)C5CCCCC5)c4)nn4ncccc34)n2)cc1 [Compound 9, <I>N</I>-[3-[3-[2-[4-(methylsulfonylmethyl)anilino]pyrimidin-4-yl]pyrazolo[1,5-b]pyridazin-2-yl]phenyl]cyclohexanecarboxamide]
[1]; [16]
  IC50: > 10 µM
[1]; [17]
  IC50: > 10 µM

## CS(=O)(=O)Cc1ccc(Nc2nccc(-c3c(-c4cccc(NC(=O)c5c(F)cccc5F)c4)nn4ccccc34)n2)cc1 [Compound 10, 2,6-difluoro-<I>N</I>-[3-[3-[2-[4-(methylsulfonylmethyl)anilino]pyrimidin-4-yl]pyrazolo[1,5-a]pyridin-2-yl]phenyl]benzamide]
[11]
  growth inhibition of HepG2 cells: 78%
[13]
  inhibition of 3D7 strain: 99%
[1]; [16]
  IC50: 2.83 µM
[1]; [17]
  IC50: 1 µM
[8]
  EC50: 1300 nM
[14]
  inhibition of Dd2 strain: 75%
[15]
  morphological damage to the host cells: rapid morphological damage

## COc1ccc(NC(=O)Nc2nc(SCC(=O)C(C)(C)C)ns2)cc1 [Compound 11, 1-[3-(3,3-dimethyl-2-oxo-butyl)sulfanyl-1,2,4-thiadiazol-5-yl]-3-(4-methoxyphenyl)urea]
[1]; [16]
  IC50: > 10 µM
[1]; [17]
  IC50: 6.44 µM

## Cc1cccc(Nc2nc(NC3CCCCC3N)ncc2C(N)=O)c1 (stereo not shown) [Compound 13, 2-[(2-aminocyclohexyl)amino]-4-(3-methylanilino)pyrimidine-5-carboxamide]
[1]; [16]
  IC50: > 10 µM
[1]; [17]
  IC50: 6.66 µM

## C[C@]12O[C@H](C[C@]1(O)CO)n1c3ccccc3c3c4c(c5c6ccccc6n2c5c31)CNC4=O [Compound 14, (5S,6S,8R)-6-hydroxy-6-(hydroxymethyl)-5-methyl-5,6,7,8,14,15-hexahydro-13H-16-oxa-4b,8a,14-triaza-5,8-methanodibenzo[b,h]cycloocta[jkl]cyclopenta[e]-as-indacen-13-one, reference compound]
[1]
  IC50: 0.16 µM
